Measured values gathered from unrelated publications.
Lines come from different studies, so protocols differ. pEC50, pIC50: −log10 of the molar value.
Cell line: MOLM-13
Effect on: cell growth or viability

With `CC[C@@H](C)[C@H](N)C(=O)N1Cc2ccccc2C1` the pIC50 was 5.73 (ATP luminescence; 48 h).
With `N[C@H]1CC[C@H](N[C@@H]2C[C@H]2c2ccccc2)CC1` the pEC50 was 9.68 (resazurin; 96 h).
For `N[C@@H](CC(=O)N1CCN(C(c2ccc(F)cc2)c2ccc(F)cc2)CC1)C(=O)N1Cc2ccccc2C1`, the pIC50 was 5.69 (ATP luminescence; 48 h).
`CCCCN(Cc1ccc(C(=O)NO)cc1)C(=O)Nc1ccccc1` gave a pIC50 of 6.66 (ATP luminescence; 72 h).
`C#CCN(C)Cc1ccccc1` has a pEC50 of < 5.70 (resazurin; 96 h).
`COc1cc(Nc2nccc(-c3cnn4nc(OC)ccc34)n2)cc(C(F)(F)F)c1` gave a pIC50 of 6.82 (ATP luminescence).
For `O=C(O)c1ccc(CN2CCC(CN[C@@H]3C[C@H]3c3ccccc3)CC2)cc1`, the pEC50 was 7.40 (resazurin; 96 h).
With `COc1cc(F)ccc1-c1cc(Nc2cc(CS(C)(=N)=O)ccn2)ncc1F` (stereo not drawn) the GI50 was 93.8 nM (24 h).
`CC(C)C[C@H](NC(=O)[C@H](Cc1ccccc1)NC(=O)c1cnccn1)B(O)O` gave a pIC50 of 8.35 (ATP luminescence).
With `Cc1cc2c(cc1N1C(=O)c3cccc4c(CCCO)ccc(c34)C1=O)n(C)c(=O)n2C` (racemic) the GI50 was 1060 nM (resazurin).
`CCCON(Cc1ccc(C(=O)NO)cc1)C(=O)Nc1ccccc1` gave a pIC50 of 6.62 (ATP luminescence; 72 h).
With `COc1cc2nccc(Oc3ccc(NC(=O)C4(C(=O)Nc5ccc(F)cc5)CC4)cc3)c2cc1OC` the pIC50 was 8.00 (trypan blue; 72 h).
The pIC50 of `COc1cc(-c2ncn(/C=C\C(=O)OC(C)C)n2)cc(C(F)(F)F)c1` is reported as 7.82 (72 h).
The pIC50 of `Nc1nc(Nc2ccc3c(c2)CC[C@@H](N2CCCC2)CC3)nn1-c1cc2c(nn1)-c1ccccc1CCC2` is reported as 6.78 (trypan blue; 72 h).
`NNCCc1ccccc1` has a pEC50 of < 5.70 (resazurin; 96 h).
